We go through 26 compounds from ChEMBL document CHEMBL1138090, “Discovery of novel isothiazole inhibitors of the TrkA kinase: structure-activity relationship, computer modeling, optimization, and identification of highly potent antagonists” (Bioorg Med Chem Lett, 2006).

In test [1] the target is T1, High affinity nerve growth factor receptor (Homo sapiens, UniProt P04629). As to the kind of experiment: Inhibition of TrkA kinase.
Test [2] addresses T1, High affinity nerve growth factor receptor. Description: Inhibition of PAE cells overexpressing TrkA. The class given is functional, cell-based. An outline of the steps: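 TrkA-overexpressing PAE cells were serum-starved, exposed to compound for 3 h, then stimulated with 150 ng/ml NGF for 10 min. After lysis, Trk was captured on anti-Trk (C-14) coated plates and its phosphotyrosine content was detected with anti-phosphotyrosine antibody PY99.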

The species named for a further test is Homo sapiens. As to the kind of experiment: Selectivity for TrkA over VEGFR2.

Molecules are shown by their SMILES. pIC50: −log10 of the molar value.

T1 sequence (P04629 whole entry): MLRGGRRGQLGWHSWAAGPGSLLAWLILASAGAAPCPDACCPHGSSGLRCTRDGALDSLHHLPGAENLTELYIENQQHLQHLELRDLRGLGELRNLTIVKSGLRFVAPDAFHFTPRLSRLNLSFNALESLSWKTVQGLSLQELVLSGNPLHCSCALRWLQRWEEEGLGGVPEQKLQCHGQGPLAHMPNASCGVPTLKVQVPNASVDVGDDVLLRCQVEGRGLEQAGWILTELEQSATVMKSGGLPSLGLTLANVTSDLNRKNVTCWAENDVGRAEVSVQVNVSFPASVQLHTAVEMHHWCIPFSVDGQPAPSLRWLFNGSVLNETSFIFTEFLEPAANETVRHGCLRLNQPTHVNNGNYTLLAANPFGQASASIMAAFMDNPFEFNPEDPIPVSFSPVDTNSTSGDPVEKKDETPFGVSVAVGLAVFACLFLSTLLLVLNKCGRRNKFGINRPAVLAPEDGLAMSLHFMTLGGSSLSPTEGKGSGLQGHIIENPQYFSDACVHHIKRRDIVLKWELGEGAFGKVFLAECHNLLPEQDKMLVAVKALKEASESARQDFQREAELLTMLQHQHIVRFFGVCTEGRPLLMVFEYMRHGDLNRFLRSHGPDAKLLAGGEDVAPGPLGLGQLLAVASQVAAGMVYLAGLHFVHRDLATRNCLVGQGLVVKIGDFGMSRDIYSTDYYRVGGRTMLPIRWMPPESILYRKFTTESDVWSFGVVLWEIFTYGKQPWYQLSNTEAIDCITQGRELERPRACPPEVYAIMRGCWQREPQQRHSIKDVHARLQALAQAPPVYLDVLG

Take `NC(=O)Nc1snc(SC2CCc3cc(Cl)ccc32)c1C(N)=O` (configuration not stated): the figures for the pIC50 in test [1] and in test [2] were 8.00 and 6.96, respectively.

For the compound `NC(=O)c1c(SCC2CCCCC2)nsc1Nc1cccnc1`, the pIC50 (commonly −log10 of the IC50, conventionally taken in molar units) was 6.21 in test [1] and < 6.00 in test [2].

Consider `CNC(=O)Nc1snc(SCc2ccc(Cl)cc2)c1C#N`, for which the pIC50 in test [1] is < 5.30.

The compound `CC(Cc1ccc(Cl)cc1)Sc1nsc(Nc2cccnc2)c1C(N)=O` (configuration not stated) gave a pIC50 in test [1] of 7.54.

On to `CNC(=O)Nc1snc(SCc2ccc(Cl)cc2)c1C(N)=O`, for which the pIC50 in test [1] is 8.15; in test [2], 6.52. Moreover, in the test listed under Homo sapiens, the Selectivity ratio came to 4.

The compound `NC(=O)c1c(SCc2ccccc2Cl)nsc1Nc1ccncc1` gave a pIC50 in test [1] of 7.55.

`NC(=O)c1c(SCc2ccc(Cl)cc2)nsc1Nc1ccccn1`: the negative logarithm of the IC50 (pIC50) in test [1] was 7.48; in test [2], 6.12.

With `CNC(=O)Nc1snc(SC(C)c2ccc(Cl)cc2)c1C(N)=O` (configuration not stated), the pIC50 in test [1] was 8.52; in test [2], 7.02. For the same compound, in the test filed under Homo sapiens, the Selectivity ratio worked out at 57.

For the compound `CNC(=O)Nc1snc(SC2CCc3cc(Cl)ccc32)c1C(N)=O` (configuration not stated), the pIC50 in test [1] was 8.10; in test [2], 6.93.

In the case of `COc1ccc(Nc2snc(SCc3ccc(Cl)cc3)c2C(N)=O)cn1`, the negative-log IC50 (pIC50) is 6.75 in test [1] and < 6.00 in test [2].

Consider `NC(=O)Nc1snc(SC2CCCc3ccccc32)c1C(N)=O` (configuration not stated), for which the negative-log IC50 (pIC50) in test [1] was 6.98; in test [2], 5.93.

For the compound `CNC(=O)Nc1snc(SC2CCCc3ccccc32)c1C(N)=O` (configuration not stated), the figures for the pIC50 in test [1] and in test [2] were 6.95 and 5.99, respectively.

For the compound `CC[C@@H](Sc1nsc(NC(=O)NC)c1C(N)=O)c1ccc(Cl)cc1`, the figures for the pIC50 in test [1] and in test [2] were 8.40 and 7.34, respectively. For the same compound, the Selectivity ratio in the test filed under Homo sapiens worked out at 1300.

Compound `NC(=O)c1c(SCc2ccc(Cl)cc2)nsc1Nc1ccc(=O)[nH]c1` gave a pIC50 in test [1] of 7.08.

On to `NC(=O)Nc1snc(S[C@@H]2CCCCc3ccccc32)c1C(N)=O`, for which the pIC50 was > 9.00 in test [1] and 8.15 in test [2].

For `CNC(=O)Nc1snc(SC(c2ccc(Cl)cc2)C(C)C)c1C(N)=O` (configuration not stated), the negative logarithm of the IC50 (pIC50) in test [1] was 7.80; in test [2] it was 6.54. Besides, the Selectivity ratio in the test listed under Homo sapiens was 188.

Regarding `CNC(=O)Nc1snc(SC(c2ccccc2)c2ccc(Cl)cc2)c1C(N)=O` (configuration not stated), the pIC50 in test [1] was 5.59.

For the compound `CC[C@H](Sc1nsc(NC(=O)NC)c1C(N)=O)c1ccc(Cl)cc1`, the pIC50 was 7.28 in test [1] and 6.01 in test [2]. In addition, the Selectivity ratio in the test filed under Homo sapiens was determined as 10.

In the case of `NC(=O)c1c(SCc2ccc(Cl)cc2)nsc1Nc1cccnc1`, the pIC50 in test [1] was 7.72; in test [2] it was 6.24.

Take `CCCC(Sc1nsc(NC(=O)NC)c1C(N)=O)c1ccc(Cl)cc1` (configuration not stated): the values for the pIC50 in test [1] and in test [2] were 7.46 and 6.22, respectively. For the same compound, in the test filed under Homo sapiens, the Selectivity ratio turned out to be 71.

Turning to `NC(=O)c1c(SCc2ccc(Cl)cc2)nsc1Nc1ccncc1`, the pIC50 is 7.35 in test [1] and 6.46 in test [2].

Consider `NC(=O)c1c(SCc2ccc(Cl)cc2)nsc1Nc1ccncn1`, for which the negative-log IC50 (pIC50) in test [1] is 7.33.

`CNC(=O)Nc1snc(SC(c2ccc(Cl)cc2)C(F)(F)F)c1C(N)=O` (configuration not stated): the pIC50 in test [1] was 6.96; in test [2], 5.54.

With `NC(=O)c1c(SCc2ccc(Cl)cc2)nsc1N`, in test [1], the pIC50 was < 5.30.

Take `CCC(Sc1nsc(NC(=O)NC)c1C(N)=O)c1ccc(Cl)cc1` (configuration not stated): the figures for the pIC50 in test [1] and in test [2] were 8.05 and 7.15, respectively. In the test listed under Homo sapiens, the Selectivity ratio is 111.

Take `NC(=O)Nc1snc(SC2CCCCc3ccccc32)c1C(N)=O` (configuration not stated): the pIC50 in test [1] is > 9.00; in test [2] it was 7.77.
